Assay results reported in ChEMBL document CHEMBL4229417, “Design and synthesis of alkyl substituted pyridino[2,3-D]pyrimidine compounds as PI3Kα/mTOR dual inhibitors with improved pharmacokinetic properties and potent in vivo antitumor activity” (Bioorg Med Chem, 2018).
The source made the active and inactive calls. The calls are words filed in the database; no cut-off is given here.

What was measured:
[1] = tested on: SK-OV-3; assay: Antiproliferative activity against human SKOV3 cells assessed as reduction in cell viability after 48 hrs by CCK8 assay; assay type: functional, cell-based; settings: SK-OV-3, 48 h
Summary of the method: (§1)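 Cells were seeded at 5000/well and grown 24 h at 37 °C, 5% CO2. They were then exposed 48 h to compound diluted from DMSO into medium (final DMSO <0.4%). CCK-8 was added for 1 h and absorbance read at 540 nm. IC50 came from the viability vs concentration (nM) curve, in triplicate.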

[2] = tested on: U-87 MG; assay: Antiproliferative activity against human U87MG cells assessed as reduction in cell viability after 48 hrs by CCK8 assay; assay type: functional, cell-based, U-87MG ATCC; summary of the method: as §1
[3] = tested on: MCF7; assay: Antiproliferative activity against human MCF7 cells assessed as reduction in cell viability after 48 hrs by CCK8 assay; assay type: functional, cell-based; settings: MCF7, 48 h; summary of the method: as §1
[4] = target: T1, Phosphatidylinositol 4,5-bisphosphate 3-kinase catalytic subunit alpha isoform (Homo sapiens, UniProt P42336); assay: Inhibition of PI3Kalpha (unknown origin) using PIP2 as substrate measured after 1 hr by Kinase-Glo luminescent assay
T1 sequence (P42336 whole entry, canonical isoform): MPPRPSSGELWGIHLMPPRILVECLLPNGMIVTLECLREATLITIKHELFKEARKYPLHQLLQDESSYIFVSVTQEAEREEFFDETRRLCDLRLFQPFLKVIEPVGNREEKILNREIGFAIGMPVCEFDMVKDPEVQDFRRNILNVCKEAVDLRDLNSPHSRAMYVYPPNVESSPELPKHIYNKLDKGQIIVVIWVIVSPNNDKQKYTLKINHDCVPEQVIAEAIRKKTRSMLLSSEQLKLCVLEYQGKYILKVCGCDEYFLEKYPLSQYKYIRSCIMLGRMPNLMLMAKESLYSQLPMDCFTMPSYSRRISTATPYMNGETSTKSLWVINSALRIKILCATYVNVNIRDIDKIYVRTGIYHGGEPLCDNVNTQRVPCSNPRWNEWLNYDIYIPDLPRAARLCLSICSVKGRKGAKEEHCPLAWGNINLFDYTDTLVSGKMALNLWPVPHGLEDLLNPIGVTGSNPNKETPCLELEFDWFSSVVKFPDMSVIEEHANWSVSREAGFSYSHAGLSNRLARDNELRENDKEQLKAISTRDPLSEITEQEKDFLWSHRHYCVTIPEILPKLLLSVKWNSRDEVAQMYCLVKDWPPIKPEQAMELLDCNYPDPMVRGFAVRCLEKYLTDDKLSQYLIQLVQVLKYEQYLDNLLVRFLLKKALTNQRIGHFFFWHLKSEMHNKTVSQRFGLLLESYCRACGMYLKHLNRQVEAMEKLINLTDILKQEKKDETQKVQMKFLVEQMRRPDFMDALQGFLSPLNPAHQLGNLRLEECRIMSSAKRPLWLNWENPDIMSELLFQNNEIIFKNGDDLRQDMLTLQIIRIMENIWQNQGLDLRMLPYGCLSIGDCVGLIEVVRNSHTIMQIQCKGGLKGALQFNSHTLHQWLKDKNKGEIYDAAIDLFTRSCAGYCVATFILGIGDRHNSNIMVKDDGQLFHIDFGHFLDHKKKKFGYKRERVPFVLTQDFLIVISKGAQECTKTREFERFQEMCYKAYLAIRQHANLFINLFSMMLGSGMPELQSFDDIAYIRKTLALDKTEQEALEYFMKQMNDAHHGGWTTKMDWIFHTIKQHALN

[5] = tested on: PC-3; assay: Antiproliferative activity against human PC3 cells assessed as reduction in cell viability after 48 hrs by CCK8 assay; assay type: functional, cell-based; settings: PC-3, 48 h; summary of the method: as §1
[6] = target: T2, Serine/threonine-protein kinase mTOR (Homo sapiens, UniProt P42345); assay: Inhibition of mTOR (unknown origin) using ULight-4E-BP1 peptide substrate measured after 1 hr by Lance Ultra assay
Summary of the method: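 mTOR (10 nM final) was reacted with ULight-4E-BP1 peptide (50 nM final) and ATP in kinase buffer for 1 h at room temperature.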

[7] = tested on: U-87 MG; assay: Antitumor activity against human U87MG cells xenografted in Balb/c mouse assessed as tumor growth inhibition at 3 mg/kg, ig administered daily for 10 days relative to control; assay type: functional, U-87MG ATCC; settings: po, 240 h, read-out: TGI
Summary of the method: (§2)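 Female BALB/c nude mice (6–7 weeks, 16–20 g, SPF, 5 groups of 5) were implanted subcutaneously with 5×10^6 U87MG cells. At 100–150 mm³ they were randomized and dosed intragastrically once daily for 10 days. Body weight was recorded twice every 3 days. Tumor volume was taken as V = 1/2ab² (a length, b width).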

[8] = target: T1, Phosphatidylinositol 4,5-bisphosphate 3-kinase catalytic subunit alpha isoform; assay: Potency index, ratio of AZD8055 IC50 to test compound IC50 for PI3Kalpha (unknown origin)
[9] = tested on: U-87 MG; assay: Antitumor activity against human U87MG cells xenografted in ig dosed Balb/c mouse assessed as tumor growth inhibition administered daily for 10 days; assay type: functional, organism-based; settings: U-87MG ATCC; summary of the method: as §2
[10] = tested on: U-87 MG; assay: Antitumor activity against human U87MG cells xenografted in Balb/c mouse assessed as tumor growth inhibition at 10 mg/kg, ig administered daily for 10 days relative to control; assay type: functional, U-87MG ATCC; settings: po, 240 h, read-out: TGI; summary of the method: as §2
[11] = Half life in pooled human liver microsomes at 50 uM pretreated for 5 mins followed by NADPH addition and measured after 120 mins by HPLC analysis; assay type: ADME, microsome
Summary of the method: (§3)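 Pooled adult male and female human liver microsomes at 1 mg/mL in 0.1 M Tris-HCl pH 7.4, with test compound at 50 μM final. Mixtures were preincubated 5 min at 37 °C, then started with NADPH regenerating system. Reactions were stopped at 120 min with cold methanol, centrifuged, and analysed by HPLC.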

[12] = target: T1, Phosphatidylinositol 4,5-bisphosphate 3-kinase catalytic subunit alpha isoform; assay: Inhibition of PI3Kalpha in human U87MG cells assessed as reduction in AKT phosphorylation at T308 residue at 20 to 200 nM after 24 hrs by Western blot analysis relative to control; assay type: cell-based
Summary of the method: (§4)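 U87MG cells were treated at indicated concentrations for 24 h at 37 °C, then lysed in RIPA with protease/phosphatase inhibitors and 1 mM PMSF. Lysates were run on SDS–PAGE and PVDF blots probed overnight at 4 °C for AKT, pAKT Ser473, pAKT Thr308, S6RP and pS6RP Ser235/236. HRP secondary was used with chemiluminescent detection.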

[13] = tested on: SK-OV-3; assay: Potency index, ratio of AZD8055 IC50 to test compound IC50 for human SKOV3 cells; assay type: functional
[14] = tested on: U-87 MG; assay: Antitumor activity against human U87MG cells xenografted in Balb/c mouse assessed as tumor growth inhibition at 30 mg/kg, ig administered daily for 10 days relative to control; assay type: functional, U-87MG ATCC; settings: po, 240 h, read-out: TGI; summary of the method: as §2
[15] = Half life in Beagle dog at 1 mg/kg, po administered as single dose via gavage; assay type: ADME, organism-based, Canis lupus familiaris; settings: in vivo
Summary of the method: (§5)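 Three male Beagle dogs (9–10 months, 9–10 kg) given 1 mg/kg by oral gavage as a solution in physiological saline with 5% DMSO. Blood was drawn at 0.25–24 h and spun within 1 h (1000 × g, 4 °C, 15 min). Plasma was stored at -20 °C. t1/2 and AUC0–24 were obtained by model-independent analysis, and Cmax and MRT directly from the plasma concentration–time data.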

[16] = target: T1, Phosphatidylinositol 4,5-bisphosphate 3-kinase catalytic subunit alpha isoform; assay: Inhibition of PI3Kalpha in human U87MG cells assessed as reduction in AKT phosphorylation at S473 residue at 20 to 200 nM after 24 hrs by Western blot analysis relative to control; assay type: cell-based; summary of the method: as §4
[17] = target: T1, Phosphatidylinositol 4,5-bisphosphate 3-kinase catalytic subunit alpha isoform; assay: Inhibition of PI3Kalpha in human U87MG cells assessed as reduction in AKT phosphorylation at S473 residue at 2 nM after 24 hrs by Western blot analysis relative to control; assay type: cell-based; summary of the method: as §4
[18] = target: T1, Phosphatidylinositol 4,5-bisphosphate 3-kinase catalytic subunit alpha isoform; assay: Inhibition of PI3Kalpha in human U87MG cells assessed as reduction in S6 phosphorylation at Ser235/236 after 24 hrs by Western blot analysis; assay type: cell-based; summary of the method: as §4
[19] = target: T2, Serine/threonine-protein kinase mTOR; assay: Potency index, ratio of AZD8055 IC50 to test compound IC50 for mTOR (unknown origin)
[20] = Cmax in Beagle dog at 1 mg/kg, po administered as single dose via gavage; assay type: ADME, organism-based, Canis lupus familiaris; set-up: dose 1 mg/kg, route oral; settings: in vivo; summary of the method: as §5
[21] = target: T1, Phosphatidylinositol 4,5-bisphosphate 3-kinase catalytic subunit alpha isoform; assay: Inhibition of PI3Kalpha in human U87MG cells assessed as reduction in AKT phosphorylation at T308 residue at 2 nM after 24 hrs by Western blot analysis relative to control; assay type: cell-based; summary of the method: as §4
[22] = Unbound clearance in pooled human liver microsomes at 50 uM pretreated for 5 mins followed by NADPH addition and measured after 120 mins by HPLC analysis; assay type: ADME, microsome; settings: 2 h; summary of the method: as §3
[23] = AUC (0 to 24 hrs) in Beagle dog at 1 mg/kg, po administered as single dose via gavage; assay type: ADME, organism-based, Canis lupus familiaris; set-up: time < 24 hr, dose 1 mg/kg, route oral; settings: in vivo; summary of the method: as §5
[24] = Mean residence time in Beagle dog at 1 mg/kg, po administered as single dose via gavage; assay type: ADME, organism-based, Canis lupus familiaris; settings: in vivo; summary of the method: as §5
[25] = tested on: Mus musculus; assay: Toxicity in Balb/c mouse xenografted with human U87MG cells assessed as body weight loss at 3 to 30 mg/kg, ig administered daily for 10 days measured twice every 3 days during compound dosing; assay type: organism-based; settings: in vivo, po; summary of the method: as §2

Row | SMILES | IC50 [1] [µM] | IC50 [2] [µM] | IC50 [3] [µM] | IC50 [4] [µM] | IC50 [5] [µM] | IC50 [6] [µM] | other results
1 | COc1ccc(-c2ccc3c(N4CCOCC4)nc(CN)nc3n2)cc1CO | > 1 | > 1 | > 1 | > 10 | > 1 | 0.146 | 
2 | CNC(=O)c1cccc(-c2ccc3c(N4CCOC[C@@H]4C)nc(C(C)(C)C)nc3n2)c1 | 0.0586 | 0.0325 | 0.031 | 1.3 | 0.11 | 0.072 | 
3 | COc1ccc(-c2ccc3c(N4CCOC[C@@H]4C)nc(C4=CCOCC4)nc3n2)cc1CO | 0.125 | 0.0855 | 0.225 | > 10 | 0.212 | 0.03 | 
4 | COc1ccc(-c2ccc3c(N4CCOC[C@@H]4C)nc(C)nc3n2)cc1CO | 0.0491 | 0.0919 | 0.0773 | > 10 | 0.066 | 0.095 | 
5 | COc1ccc(-c2ccc3c(N4CCOCC4)nc(C(CO)CO)nc3n2)cc1CO | > 1 | > 1 | > 1 | > 10 | > 1 | > 0.5 | 
6 | COc1ccc(-c2ccc3c(N4CCOC[C@@H]4C)nc(C4CCOCC4)nc3n2)cc1CO | 0.119 | 0.0942 | 0.443 | > 10 | 0.476 | 0.053 | 
7 | COc1ccc(-c2ccc3c(N4CCOCC4)nc(C(N)=O)nc3n2)cc1CO | 0.64 | 0.821 | > 1 | 3.2 | > 1 | 0.048 | 
8 | COc1ccc(-c2ccc3c(N4CCOCC4)nc(CS(C)(=O)=O)nc3n2)cc1CO | > 1 | > 1 | > 1 | > 10 | > 1 | > 0.5 | 
9 | COc1ccc(-c2ccc3c(N4CCOC[C@@H]4C)nc(C(C)(C)C)nc3n2)cc1CO | 0.007 | 0.0032 | 0.006 | 0.4 | 0.023 | 0.002 | inhibition in vivo at 3 mg/kg [7]: 28%; Ratio IC50 [8]: 10; TGI [9]: Dose-dependent effect; inhibition in vivo at 10 mg/kg [10]: 64%; half-life at 50 µM [11]: 0.515 h; inhibition [12]: 100%; Ratio IC50 [13]: 8; inhibition in vivo at 30 mg/kg [14]: 83%; half-life [15]: 5.4 h; inhibition [16]: 100%; inhibition [17]: Active; inhibition [18]: Dose-dependent effect; Ratio IC50 [19]: 4; Cmax [20]: 0.288 µg/mL; inhibition [21]: Active; CL free [22]: 28.1 µL/min/mg; AUC(0-t) at 24 h [23]: 0.857 µg·h/mL; MRT [24]: 4.3 h; Activity [25]: Non-Toxic
10 | COc1ccc(-c2ccc3c(N4CCOC[C@@H]4C)nc(CC(OC)OC)nc3n2)cc1CO | 0.0524 | 0.0892 | 0.072 | > 10 | 0.163 | 0.029 | 
11 | COc1ccc(-c2ccc3c(N4CCOCC4)nc(CC#N)nc3n2)cc1CO | 0.0545 | 0.0903 | 0.186 | > 10 | 0.0666 | 0.088 | 
12 | COc1ccc(-c2ccc3c(N4CCOC[C@@H]4C)nc(C(C)C)nc3n2)cc1CO | 0.0447 | 0.0338 | 0.054 | 3 | 0.155 | 0.01 | 
13 | COc1ccc(-c2ccc3c(N4CCOCC4)nc(C#N)nc3n2)cc1CO | 0.66 | 0.92 | > 1 | 2.6 | > 1 | 0.032 | 
14 | COc1ccc(-c2ccc3c(N4CCOC[C@@H]4C)nc(N4CCOC[C@@H]4C)nc3n2)cc1CO [AZD-8055] | 0.055 | 0.0212 | 0.027 |  | 0.0367 |  | inhibition in vivo at 10 mg/kg [10]: 59%; half-life at 50 µM [11]: 0.35 h; half-life [15]: 4.5 h; Cmax [20]: 0.228 µg/mL; CL free [22]: 28.6 µL/min/mg; AUC(0-t) at 24 h [23]: 0.787 µg·h/mL; MRT [24]: 3.1 h
